From ChEMBL document CHEMBL3588850, “Multivalent Amino Sugars to Recognize Different TAR RNA Conformations” (Medchemcomm, 2014)
Activity calls are given as the source filed them. The rule behind the calls is not given here.

Tests used:
Nucleic Acid [1] = assay: Induction of conformational changes in HIV1 TAR RNA U3 bulge mutant aassessed as changes in 260 to 270 nm region using 1 molar equivalents of compound at pH 6.8 by CD spectroscopy; type: nucleic-acid assay; conditions: Human immunodeficiency virus 1
Outline: (§1)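 Spectra recorded before and after adding 1 molar equivalent ligand (≤1% v/v, in buffer). Scan 325–200 nm at 500 nm/min, 1 nm bandwidth, 1 cm cuvette, 20 °C. Each spectrum is the average of 10 scans; ΔCD plotted.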

[2] = system: Human immunodeficiency virus 1; assay: Induction of thermal stability changes in HIV1 TAR RNA tetraloop mutant assessed as change in melting temperature using 1 molar equivalents of compound pre-incubated for 4 hrs at pH 6.8 at 4 degC before test by UV thermal denaturation assay
Outline: (§2)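 TAR RNA mutants at 1 μM/strand mixed with 1 or 2 molar equivalents of ligand in 100 mM KCl, 10 mM SC, 0.5 mM EDTA, pH 6.8, then held 4 h at 4 °C. Absorbance at 260 nm in 1 cm cuvettes, 15–100 °C, heating 0.3 °C/min. Tm taken from first-derivative plots and compared with the no-ligand sample.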

Nucleic Acid [3] = assay: Induction of conformational changes in HIV1 TAR RNA bulgeless tetraloop mutant assessed as changes in 260 to 270 nm region using 1 molar equivalents of compound at pH 6.8 by CD spectroscopy; type: nucleic-acid assay; conditions: Human immunodeficiency virus 1; outline: as §1
Nucleic Acid [4] = assay: Induction of conformational changes in HIV1 TAR RNA bulgeless tetraloop mutant assessed as changes in 210 to 220 nm region using 1 molar equivalents of compound at pH 6.8 by CD spectroscopy; type: nucleic-acid assay; conditions: Human immunodeficiency virus 1; outline: as §1
Nucleic Acid [5] = assay: Binding affinity to HIV1 TAR RNA tetraloop mutant at pH 6.8 by ethidium bromide displacement assay; type: nucleic-acid assay, Human immunodeficiency virus 1
Outline: (§3)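 Synthetic 2′-ACE-protected TAR RNA, deprotected, heated 98 °C 5 min, then ice-cooled 15 min. TAR RNA at 200 nM/strand with ethidium bromide 5 μM in 100 mM KCl, 10 mM SC, 0.5 mM EDTA, pH 6.8. Ligand added stepwise, ≤4% v/v. Excitation 545 nm, emission 580–660 nm, intensity at 610 nm normalized. IC50 from sigmoidal fit of fraction EtBr displaced vs log ligand; association constants from Scatchard analysis.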

[6] = system: Human immunodeficiency virus 1; assay: Induction of thermal stability changes in HIV1 TAR RNA bulgeless mutant assessed as change in melting temperature using 1 molar equivalents of compound pre-incubated for 4 hrs at pH 6.8 at 4 degC before test by UV thermal denaturation assay; outline: as §2
[7] = system: Human immunodeficiency virus 1; assay: Induction of thermal stability changes in wild type HIV1 TAR RNA assessed as change in melting temperature using 1 molar equivalents of compound pre-incubated for 4 hrs at pH 6.8 at 4 degC before test by UV thermal denaturation assay
[8] = system: Human immunodeficiency virus 1; assay: Induction of thermal stability changes in HIV1 TAR RNA bulgeless tetraloop mutant assessed as change in melting temperature using 1 molar equivalents of compound pre-incubated for 4 hrs at pH 6.8 at 4 degC before test by UV thermal denaturation assay; outline: as §2
Nucleic Acid [9] = assay: Binding affinity to HIV1 TAR RNA bulgeless mutant assessed as association constant at pH 6.8 by ethidium bromide displacement assay based Scatchard analysis method; type: nucleic-acid assay; conditions: Human immunodeficiency virus 1; outline: as §3
Nucleic Acid [10] = assay: Induction of conformational changes in HIV1 TAR RNA U3 bulge mutant assessed as induction of red shift in CD spectra region using 1 molar equivalents of compound at pH 6.8 by CD spectroscopy; type: nucleic-acid assay; conditions: Human immunodeficiency virus 1; outline: as §1
Nucleic Acid [11] = assay: Binding affinity to HIV1 TAR RNA U3 bulge mutant at assessed as association constant at pH 6.8 by ethidium bromide displacement assay based Scatchard analysis method; type: nucleic-acid assay; conditions: Human immunodeficiency virus 1; outline: as §3
Nucleic Acid [12] = assay: Induction of conformational changes in HIV1 TAR RNA tetraloop mutant assessed as induction of red shift in CD spectra region using 1 molar equivalents of compound at pH 6.8 by CD spectroscopy; type: nucleic-acid assay; conditions: Human immunodeficiency virus 1; outline: as §1
Nucleic Acid [13] = assay: Induction of conformational changes in HIV1 TAR RNA tetraloop mutant assessed as changes in 260 to 270 nm region using 1 molar equivalents of compound at pH 6.8 by CD spectroscopy; type: nucleic-acid assay; conditions: Human immunodeficiency virus 1; outline: as §1
Nucleic Acid [14] = assay: Binding affinity to HIV1 TAR RNA U3 bulge mutant at pH 6.8 by ethidium bromide displacement assay; type: nucleic-acid assay, Human immunodeficiency virus 1; outline: as §3
Nucleic Acid [15] = assay: Induction of conformational changes in wild type HIV1 TAR RNA assessed as increase in intensity in 265 nm region using 1 molar equivalents of compound at pH 6.8 by CD spectroscopy; type: nucleic-acid assay; conditions: Human immunodeficiency virus 1
Nucleic Acid [16] = assay: Induction of conformational changes in HIV1 TAR RNA bulgeless mutant assessed as changes in 260 to 270 nm region using 1 molar equivalents of compound at pH 6.8 by CD spectroscopy; type: nucleic-acid assay; conditions: Human immunodeficiency virus 1; outline: as §1
Nucleic Acid [17] = assay: Induction of conformational changes in wild type HIV1 TAR RNA assessed as changes in 210 to 220 nm region using 1 molar equivalents of compound at pH 6.8 by CD spectroscopy; type: nucleic-acid assay; conditions: Human immunodeficiency virus 1
Nucleic Acid [18] = assay: Induction of conformational changes in HIV1 TAR RNA U3 bulge mutant aassessed as changes in 210 to 220 nm region using 1 molar equivalents of compound at pH 6.8 by CD spectroscopy; type: nucleic-acid assay; conditions: Human immunodeficiency virus 1; outline: as §1
Nucleic Acid [19] = assay: Binding affinity to HIV1 TAR RNA tetraloop mutant assessed as association constant at pH 6.8 by ethidium bromide displacement assay based Scatchard analysis method; type: nucleic-acid assay; conditions: Human immunodeficiency virus 1; outline: as §3
[20] = system: Human immunodeficiency virus 1; assay: Induction of thermal stability changes in HIV1 TAR RNA U3 bulge mutant assessed as change in melting temperature using 1 molar equivalents of compound pre-incubated for 4 hrs at pH 6.8 at 4 degC before test by UV thermal denaturation assay; outline: as §2
Nucleic Acid [21] = assay: Induction of conformational changes in HIV1 TAR RNA bulgeless mutant assessed as changes in 210 to 220 nm region using 1 molar equivalents of compound at pH 6.8 by CD spectroscopy; type: nucleic-acid assay; conditions: Human immunodeficiency virus 1; outline: as §1
Nucleic Acid [22] = assay: Binding affinity to wild type HIV1 TAR RNA assessed as induction of chemical shifts changes of GH1 and UH3 regions by NMR spectroscopy; type: nucleic-acid assay; conditions: Human immunodeficiency virus 1
Outline: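 Imino-region 1D 1H jump-return echo spectra recorded at 298 K on an 850 MHz instrument with a cryoprobe, with increasing amounts of ligand added.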

Nucleic Acid [23] = assay: Binding affinity to HIV1 TAR RNA bulgeless tetraloop mutant assessed as association constant at pH 6.8 by ethidium bromide displacement assay based Scatchard analysis method; type: nucleic-acid assay; conditions: Human immunodeficiency virus 1; outline: as §3
Nucleic Acid [24] = assay: Induction of conformational changes in HIV1 TAR RNA bulgeless tetraloop mutant assessed as induction of red shift in CD spectra region using 1 molar equivalents of compound at pH 6.8 by CD spectroscopy; type: nucleic-acid assay; conditions: Human immunodeficiency virus 1; outline: as §1
Nucleic Acid [25] = assay: Binding affinity to wild type HIV1 TAR RNA at pH 6.8 by ethidium bromide displacement assay; type: nucleic-acid assay, Human immunodeficiency virus 1
Outline: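 TAR RNA (200 nM/strand) and EtBr (5 μM) in 100 mM KCl, 10 mM SC, 0.5 mM EDTA, pH 6.8, titrated with ligand aliquots (at most 4% v/v). Fluorescence excited at 545 nm and read at 610 nm. IC50 is the ligand concentration that displaces 50% of EtBr, taken from a sigmoidal fit of fraction displaced versus log ligand concentration.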

Nucleic Acid [26] = assay: Induction of conformational changes in HIV1 TAR RNA tetraloop mutant assessed as changes in 210 to 220 nm region using 1 molar equivalents of compound at pH 6.8 by CD spectroscopy; type: nucleic-acid assay; conditions: Human immunodeficiency virus 1; outline: as §1
Nucleic Acid [27] = assay: Induction of conformational changes in HIV1 TAR RNA bulgeless mutant assessed as induction of red shift in CD spectra region using 1 molar equivalents of compound at pH 6.8 by CD spectroscopy; type: nucleic-acid assay; conditions: Human immunodeficiency virus 1; outline: as §1
Nucleic Acid [28] = assay: Binding affinity to HIV1 TAR RNA bulgeless tetraloop mutant at pH 6.8 by ethidium bromide displacement assay; type: nucleic-acid assay, Human immunodeficiency virus 1; outline: as §3
Nucleic Acid [29] = assay: Binding affinity to wild type HIV1 TAR RNA assessed as association constant at pH 6.8 by ethidium bromide displacement assay based Scatchard analysis method; type: nucleic-acid assay; conditions: Human immunodeficiency virus 1
Outline: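 Ethidium bromide displacement: 5 μM EtBr with TAR RNA at 200 nM/strand (under 20% of EtBr bound) in 100 mM KCl, 10 mM SC, 0.5 mM EDTA, pH 6.8. Ligand added in concentrated aliquots, at most 4% v/v. Excitation 545 nm, emission 580–660 nm, intensity at 610 nm. Association constant obtained by Scatchard analysis of the titration data.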

Nucleic Acid [30] = assay: Binding affinity to HIV1 TAR RNA tetraloop mutant assessed as induction of imino chemical shifts changes by NMR spectroscopy; type: nucleic-acid assay; conditions: Human immunodeficiency virus 1

`NC[C@@H]1O[C@H](O[C@H]2[C@@H](O)[C@H](O[C@@H]3[C@@H](O)[C@H](N)C[C@H](N)[C@H]3O[C@H]3O[C@H](CN)[C@@H](O)[C@H](O)[C@H]3N)O[C@@H]2Cn2cc(COCc3cn(C[C@H]4O[C@@H](O[C@@H]5[C@@H](O)[C@H](N)C[C@H](N)[C@H]5O[C@H]5O[C@H](CN)[C@@H](O)[C@H](O)[C@H]5N)[C@H](O)[C@@H]4O[C@H]4O[C@@H](CN)[C@@H](O)[C@H](O)[C@H]4N)nn3)nn2)[C@H](N)[C@@H](O)[C@@H]1O` was tested. Which Activity (Nucleic Acid [1]) did it give?
Its Activity is “Active”.

And the ΔTm [2]?
Its ΔTm is 6 °C.

What about the Activity (Nucleic Acid [3]) of the same compound?
The Activity was “Active”.

And the Activity (Nucleic Acid [4])?
Its Activity is “inactive”.

And the IC50 (Nucleic Acid [5])?
Its IC50 is 156 nM.

And the ΔTm [6]?
The ΔTm was 5 °C.

And the ΔTm [7]?
Its ΔTm is 10.2 °C.

What about the ΔTm [8] of the same compound?
The ΔTm was > 5 °C.

And the K (Nucleic Acid [9])?
Its K is 7.5 ×10⁷ /M.

What about the Activity (Nucleic Acid [10]) of the same compound?
Its Activity is “Active”.

What about the K (Nucleic Acid [11]) of the same compound?
The K was 1.6 ×10⁷ /M.

What about the Activity (Nucleic Acid [12]) of the same compound?
The Activity was “Active”.

What about the Activity (Nucleic Acid [13]) of the same compound?
The Activity was “Active”.

What about the IC50 (Nucleic Acid [14]) of the same compound?
The IC50 was 186 nM.

And the Activity (Nucleic Acid [15])?
The Activity was “inactive”.

What about the Activity (Nucleic Acid [16]) of the same compound?
Its Activity is “Active”.

And the Activity (Nucleic Acid [17])?
The Activity was “Active”.

And the Activity (Nucleic Acid [18])?
The Activity was “Active”.

What about the K (Nucleic Acid [19]) of the same compound?
Its K is 2.7 ×10⁷ /M.

What about the ΔTm [20] of the same compound?
The ΔTm was 8.5 °C.

And the Activity (Nucleic Acid [21])?
The Activity was “inactive”.

What about the Activity (Nucleic Acid [22]) of the same compound?
Its Activity is “Dose-dependent effect”.

What about the K (Nucleic Acid [23]) of the same compound?
The K was 2.3 ×10⁸ /M.

And the Activity (Nucleic Acid [24])?
Its Activity is “Active”.

And the IC50 (Nucleic Acid [25])?
Its IC50 is 112 nM.

What about the Activity (Nucleic Acid [26]) of the same compound?
Its Activity is “inactive”.

What about the Activity (Nucleic Acid [27]) of the same compound?
Its Activity is “Active”.

And the IC50 (Nucleic Acid [28])?
Its IC50 is 122 nM.

And the K (Nucleic Acid [29])?
The K was 1.2 ×10⁸ /M.

And the Activity (Nucleic Acid [30])?
The Activity was “Active”.
